The values below come from ChEMBL document CHEMBL3421607, “Design, synthesis and antibacterial activity of cinnamaldehyde derivatives as inhibitors of the bacterial cell division protein FtsZ” (Eur J Med Chem, 2015).

The test system of assay [1] is Escherichia coli. The experiment in a line: Antibacterial activity against Escherichia coli. It counts as functional. In a few lines:
(§1)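 NCCLS tube-dilution MIC using B. subtilis ATCC9372 and E. coli ATCC25922. Strains were grown on Mueller Hinton agar at 37°C for 24 h. […] Tubes were incubated at 37°C for 24 h, and the MIC was read as the last tube without turbidity.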

The subject of assay [2] is Bacillus subtilis. The experiment in a line: Antibacterial activity against Bacillus subtilis. Format: functional. In a few lines:
as §1

Assay [3] has as its system Pseudomonas aeruginosa. The experiment in a line: microbe, parasite or virus in culture. It counts as functional. As to conditions: ATCC 27853, 24 h.
Assay [4] relates to Bacillus subtilis. The experiment in a line: microbe, parasite or virus in culture. It counts as functional. Particulars: ATCC 9372, 24 h.
Assay [5] has as its system Pseudomonas aeruginosa. The experiment in a line: microbe, parasite or virus in culture. Format: functional. Particulars: ATCC 27853, 5 h.
The test system of assay [6] is Bacillus subtilis. The experiment in a line: microbe, parasite or virus in culture. It counts as functional. Particulars: ATCC 9372, 5 h.
The subject of assay [7] is Staphylococcus epidermidis. The experiment in a line: Ratio of curcumin MIC to compound MIC for Staphylococcus epidermidis. Format: functional.
In assay [8] the test system is Staphylococcus aureus. The experiment in a line: microbe, parasite or virus in culture. Format: functional. As to conditions: ATCC 29213, 24 h.
Assay [9] has as its system Escherichia coli. The experiment in a line: microbe, parasite or virus in culture. As to conditions: ATCC 25922, 5 h. It counts as functional.
Assay [10] relates to Staphylococcus epidermidis. The experiment in a line: Ratio of cinnamic acid MIC to compound MIC for Staphylococcus epidermidis. Format: functional.
Assay [11] concerns Escherichia coli. The experiment in a line: microbe, parasite or virus in culture. Particulars: ATCC 25922, 24 h. Format: functional.
Assay [12] relates to Staphylococcus aureus. The experiment in a line: microbe, parasite or virus in culture. It counts as functional. Particulars: ATCC 25923, 24 h.
Assay [13] concerns Streptococcus pyogenes. The experiment in a line: Antibacterial activity against penicillin-susceptible Streptococcus pyogenes clinical isolates after 24 hrs by broth microdilution method. It counts as functional. A general note: In broth dilution the organism is exposed to a series of concentrations in liquid medium.
Assay [14] has as its system Staphylococcus aureus. The experiment in a line: Antibacterial activity against penicillin-resistant Staphylococcus aureus clinical isolates after 24 hrs by broth microdilution method. It counts as functional.
In assay [15] the test system is Staphylococcus epidermidis. The experiment in a line: Ratio of ciprofloxacin MIC to compound MIC for Staphylococcus epidermidis. It counts as functional.
For assay [16], the system named is Staphylococcus epidermidis. The experiment in a line: Antibacterial activity against penicillin-resistant Staphylococcus epidermidis clinical isolates after 24 hrs by broth microdilution method. Format: functional.
Assay [17] relates to Staphylococcus aureus. The experiment in a line: microbe, parasite or virus in culture. Format: functional. Particulars: ATCC 25923, 5 h.
For assay [18], the target named is T1, Cell division protein FtsZ (Escherichia coli K-12) (UniProt P0A9A6).
T1 sequence (whole entry): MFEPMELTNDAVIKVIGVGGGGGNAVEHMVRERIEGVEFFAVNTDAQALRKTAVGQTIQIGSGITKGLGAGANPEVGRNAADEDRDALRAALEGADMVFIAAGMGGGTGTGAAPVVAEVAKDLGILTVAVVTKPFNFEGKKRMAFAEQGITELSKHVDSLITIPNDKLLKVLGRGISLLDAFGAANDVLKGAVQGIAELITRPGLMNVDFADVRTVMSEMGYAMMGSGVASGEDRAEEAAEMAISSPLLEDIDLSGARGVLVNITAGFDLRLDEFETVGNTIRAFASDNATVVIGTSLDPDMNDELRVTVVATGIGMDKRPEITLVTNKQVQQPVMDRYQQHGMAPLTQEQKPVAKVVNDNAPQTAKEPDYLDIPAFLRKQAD
The experiment in a line: Inhibition of Escherichia coli ATCC 25922 recombinant N-His6-tagged FtsZ polymerization expressed in Escherichia coli BL21(DE3) by light scattering assay. In outline:
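E. coli FtsZ (N-His6, expressed in BL21(DE3), Ni-affinity purified) at 12 µM in 50 mM MES, 5 mM MgCl2, 50 mM KCl, pH 6.5 with compound at various concentrations, 2% DMSO, 30°C. Right-angle light scattering at 400 nm (excitation and emission). 120 s baseline, then polymerization started with 2 mM GTP and followed for 2000 s.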

Assay [19] has as its target T1, Cell division protein FtsZ (Escherichia coli K-12). The experiment in a line: (§2) Inhibition of Escherichia coli ATCC 25922 recombinant N-His6-tagged FtsZ polymerization expressed in Escherichia coli BL21(DE3) incubated for 15 mins prior to GTP addition measured after 390 mins by malachite green staining-based GTPase assay. As to conditions: in the assay text read “30 mins” for “390 mins”. In outline: (§3)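 Purified N-His6 E. coli FtsZ (10 µM) in 50 mM MES, 5 mM MgCl2, 50 mM KCl, pH 6.5 with compound at varying concentrations (2% DMSO), preincubated 15 min at room temperature. 50 μM GTP then added for 30 min at 37°C. Released phosphate measured by Malachite Green reagent (20% v/v) at A620, background-subtracted and read against a phosphate standard curve.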

In assay [20] the test system is Streptococcus pyogenes. The experiment in a line: Antibacterial activity against penicillin-resistant Streptococcus pyogenes clinical isolates after 24 hrs by broth microdilution method. Format: functional.
Assay [21] deals with Staphylococcus aureus. The experiment in a line: Ratio of curcumin MIC to compound MIC for penicillin-susceptible Staphylococcus aureus ATCC 25923. Format: functional.
The subject of assay [22] is Staphylococcus aureus. The experiment in a line: Ratio of ciprofloxacin MIC to compound MIC for penicillin-susceptible Staphylococcus aureus ATCC 25923. Format: functional.
The test system of assay [23] is Staphylococcus aureus. The experiment in a line: Ratio of cinnamic acid MIC to compound MIC for penicillin-susceptible Staphylococcus aureus ATCC 25923. Format: functional.
Assay [24] has as its target T2, Cell division protein FtsZ (Escherichia coli K-12, UniProt P0A9A6).
T2 sequence (P0A9A6 whole entry): T1 sequence (whole entry)
Described as §2. As to conditions: in the assay text read “30 mins” for “390 mins”. In a few lines:
as §3

In general, IC50 refers to the concentration at which inhibition is half-maximal.

Converted amounts (≈) assume the structure as drawn.

Consider `O=C/C=C/c1ccccc1`, for which the MIC in [1] is 1000 µg/mL (≈ 7570 µM); in assay [2], 500 µg/mL (≈ 3780 µM).

Take `Cc1nc2ccccc2n1C(=O)/C=C/c1ccccc1Cl`: the MIC in [3] was 128 µg/mL (≈ 431 µM); in assay [4], 128 µg/mL (≈ 431 µM); in assay [5], 128 µg/mL (≈ 431 µM); in [6], greater than 128 µg/mL; in [8], 128 µg/mL (≈ 431 µM); in assay [9], 128 µg/mL (≈ 431 µM). For the same compound, the MIC is 128 µg/mL (≈ 431 µM) in assay [11]; 32 µg/mL (≈ 108 µM) in assay [12]; greater than 128 µg/mL in assay [13]; 64 µg/mL (≈ 216 µM) in assay [14]; 4 µg/mL (≈ 13.5 µM) in assay [16]; 16 µg/mL (≈ 53.9 µM) in assay [17]. The Ratio in assay [7], in assay [10] and in assay [15] was greater than 32 throughout.

On to `Cc1nc2ccccc2n1C(=O)/C=C/c1ccc(F)cc1`, for which the MIC in assay [3] was 128 µg/mL (≈ 457 µM); in [4], 128 µg/mL (≈ 457 µM); in assay [5], greater than 128 µg/mL; in assay [6], greater than 128 µg/mL; in assay [8], greater than 128 µg/mL; in assay [9] it was greater than 128 µg/mL. For the same compound, the MIC in assay [11] came out at 128 µg/mL (≈ 457 µM); in assay [12] it was 16 µg/mL (≈ 57.1 µM); in [20], 64 µg/mL (≈ 228 µM); in [13], 128 µg/mL (≈ 457 µM); in assay [14], 64 µg/mL (≈ 228 µM); in assay [16], 16 µg/mL (≈ 57.1 µM). Also, the MIC in assay [17] stood at 0.5 µg/mL (≈ 1.78 µM). Besides, the inhibition result in [18] and in [19] was “Dose-dependent effect” in each case.

In the case of `Cc1nc2ccccc2n1C(=O)/C=C/c1ccc(Cl)cc1`, the MIC is 128 µg/mL (≈ 431 µM) in [3]; 128 µg/mL (≈ 431 µM) in assay [4]; greater than 128 µg/mL in assay [5]; greater than 128 µg/mL in assay [6]; greater than 128 µg/mL in assay [8]; greater than 128 µg/mL in assay [9]. Besides, the MIC in assay [11] is 128 µg/mL (≈ 431 µM); in assay [12] it was 8 µg/mL (≈ 27 µM); in [20], 8 µg/mL (≈ 27 µM); in assay [13] it was 32 µg/mL (≈ 108 µM); in assay [14] it was 64 µg/mL (≈ 216 µM); in [16], 16 µg/mL (≈ 53.9 µM). In [17], this compound had an MIC of 0.5 µg/mL (≈ 1.68 µM). In addition, the inhibition entry in assay [18] and in assay [19] was “Dose-dependent effect” in each case.

On to `Cc1nc2ccccc2n1C(=O)/C=C/c1ccccc1`, for which the MIC in [3] is 128 µg/mL (≈ 488 µM); in assay [4], 128 µg/mL (≈ 488 µM); in [5], greater than 128 µg/mL; in assay [6] it was greater than 128 µg/mL; in [8] it was greater than 128 µg/mL; in assay [9], greater than 128 µg/mL. The MIC came out at 128 µg/mL (≈ 488 µM) in assay [11]; 4 µg/mL (≈ 15.2 µM) in [12]; 128 µg/mL (≈ 488 µM) in assay [20]; 128 µg/mL (≈ 488 µM) in assay [13]; 64 µg/mL (≈ 244 µM) in [14]; 32 µg/mL (≈ 122 µM) in assay [16]. Moreover, in assay [17], the MIC is 0.25 µg/mL (≈ 0.953 µM). The Ratio in [21], in assay [22] and in assay [23] was greater than 512 each time.

Consider `Cc1nc2ccccc2n1C(=O)/C=C/c1ccc(Cl)cc1Cl`, for which the MIC was 128 µg/mL (≈ 386 µM) in [3]; 128 µg/mL (≈ 386 µM) in assay [4]; greater than 128 µg/mL in assay [5]; greater than 128 µg/mL in assay [6]; greater than 128 µg/mL in assay [8]; greater than 128 µg/mL in assay [9]. Besides, the MIC in assay [11] is 128 µg/mL (≈ 386 µM); in [12] it was 4 µg/mL (≈ 12.1 µM); in assay [20], 64 µg/mL (≈ 193 µM); in assay [13], greater than 128 µg/mL; in assay [14] it was 16 µg/mL (≈ 48.3 µM); in assay [16] it was 4 µg/mL (≈ 12.1 µM). In addition, the MIC in assay [17] was 1 µg/mL (≈ 3.02 µM). For the same compound, the inhibition entry in [18] and in assay [19] was “Dose-dependent effect” throughout. Moreover, the Ratio in assay [7], in assay [10] and in assay [15] was greater than 32 in each case. For the same compound, in assay [24], the IC50 was 90.6 µM.
